From ChEMBL document CHEMBL4184341, “Structure-Based Design of Inhibitors with Improved Selectivity for Steroidogenic Cytochrome P450 17A1 over Cytochrome P450 21A2” (J Med Chem, 2018) come the findings set out here.

The target in assay [1] is T1, Steroid 17-alpha-hydroxylase/17,20 lyase (Homo sapiens, UniProt P05093). Kind of assay: Inhibition of C-terminal His-tagged recombinant human CYP17A1delta19H mutant expressed in Escherichia coli DH5alpha assessed as decrease in progesterone hydroxylation preincubated for 3 mins followed by NADPH addition measured after 10 mins in presence of cytochrome p450 reductase by LC-MS/MS method. A digest of the protocol: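 Purified human CYP17A1 (20 pmol) was preincubated with full-length human CPR (80 pmol) for 20 min at rt. […] After 3 min at 37 °C, 1 mM NADPH was added and the reaction ran 10 min before a TCA stop. The 17α-hydroxy product was read by LC-MS/MS.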
T1 sequence (P05093 whole entry, looked up): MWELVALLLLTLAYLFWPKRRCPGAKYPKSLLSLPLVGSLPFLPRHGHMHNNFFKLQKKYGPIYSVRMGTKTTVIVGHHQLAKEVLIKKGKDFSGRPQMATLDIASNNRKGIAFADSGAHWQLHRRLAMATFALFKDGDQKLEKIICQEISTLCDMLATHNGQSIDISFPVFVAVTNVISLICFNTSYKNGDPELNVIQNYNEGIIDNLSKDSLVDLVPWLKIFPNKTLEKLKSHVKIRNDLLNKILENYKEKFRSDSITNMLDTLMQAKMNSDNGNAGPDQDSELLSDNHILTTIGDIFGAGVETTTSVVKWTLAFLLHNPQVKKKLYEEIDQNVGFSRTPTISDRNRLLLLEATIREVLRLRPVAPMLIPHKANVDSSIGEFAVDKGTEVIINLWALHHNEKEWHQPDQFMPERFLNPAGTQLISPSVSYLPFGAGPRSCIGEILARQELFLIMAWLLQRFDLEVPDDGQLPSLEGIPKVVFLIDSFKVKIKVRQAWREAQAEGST

In another assay the target is Steroid 21-hydroxylase (Homo sapiens, UniProt P08686). The assay can be described thus: Inhibition of C-terminal His-tagged recombinant human CYP21A2deltaH mutant expressed in Escherichia coli DH5alpha assessed as decrease in progesterone hydroxylation preincubated for 3 mins followed by NADPH addition measured after 8 mins in presence of cytochrome p450 reductase by LC-MS/MS method.
Chain of Steroid 21-hydroxylase (P08686 whole entry, looked up, stated change not applied): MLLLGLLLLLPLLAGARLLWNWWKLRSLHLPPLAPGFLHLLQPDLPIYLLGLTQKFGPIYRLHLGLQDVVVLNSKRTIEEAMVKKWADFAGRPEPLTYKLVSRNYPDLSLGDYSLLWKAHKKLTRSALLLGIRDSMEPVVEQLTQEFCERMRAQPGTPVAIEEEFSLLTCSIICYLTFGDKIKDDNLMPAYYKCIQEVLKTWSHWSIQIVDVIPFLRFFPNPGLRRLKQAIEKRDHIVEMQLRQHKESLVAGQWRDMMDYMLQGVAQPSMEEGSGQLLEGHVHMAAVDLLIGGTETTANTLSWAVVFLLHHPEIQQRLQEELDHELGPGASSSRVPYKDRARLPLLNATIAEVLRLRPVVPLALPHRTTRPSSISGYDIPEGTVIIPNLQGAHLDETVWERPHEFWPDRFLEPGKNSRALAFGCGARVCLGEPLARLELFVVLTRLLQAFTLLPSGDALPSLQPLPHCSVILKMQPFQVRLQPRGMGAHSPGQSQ

The species named for the next assay is Homo sapiens. Kind of assay: Selectivity ratio of IC50 for C-terminal His-tagged recombinant human CYP21A2deltaH mutant to IC50 for C-terminal His-tagged recombinant human CYP17A1delta19H mutant.
In assay [2] the target is T1, Steroid 17-alpha-hydroxylase/17,20 lyase. The assay can be described thus: Inhibition of C-terminal His-tagged recombinant human CYP17A1delta19H mutant expressed in Escherichia coli JM109 cells assessed as decrease in progesterone hydroxylation in presence of cytochrome P450 reductase […].

Molecules are shown by their SMILES.

With `C[C@]12CC[C@H](O)CC1=C(C#N)C[C@@H]1[C@@H]2CC[C@]2(C)C(c3cccnc3)=CC[C@@H]12`, the half-maximal inhibitory concentration (IC50) in assay [1] is 0.0155 µM.
As for `C[C@]12CC[C@H](O)C[C@@H]1C(=O)C[C@@H]1[C@@H]2CC[C@]2(C)C(c3cccnc3)=CC[C@@H]12`, the IC50 on Steroid 21-hydroxylase worked out at 0.44 µM; in assay [1], 0.0124 µM. Besides, the Ratio IC50 in the assay filed under Homo sapiens was 35.
With `C[C@]12CC[C@H](O)CC1=CC[C@@H]1[C@@H]2CC[C@]2(C)C(c3cccnc3)=CC[C@@H]12` [ABIRATERONE], the figures for the IC50 in assay [1] and in assay [2] were 0.00494 µM and 0.0094 to 0.092 µM, respectively.
Regarding `C[C@]12CC[C@H](O)CC1=C(C(N)=O)C[C@@H]1[C@@H]2CC[C@]2(C)C(c3cccnc3)=CC[C@@H]12`, the values for the IC50 (on Steroid 21-hydroxylase; in assay [1]) were 0.673 µM and 0.0228 µM, respectively. For the same compound, the Ratio IC50 in the assay listed under Homo sapiens amounted to 29.
Taken in the same sequence, the figures for `C[C@]12CC[C@H](O)C[C@@H]1NC(=O)C[C@@H]1[C@@H]2CC[C@]2(C)C(c3cccnc3)=CC[C@@H]12` were 3.6 µM, 0.23 µM and 16.
In the case of `C[C@]12CC[C@H](O)CC1=CC[C@@H]1[C@@H]2CC[C@]2(C)C(n3cnc4ccccc43)=CC[C@@H]12` [GALETERONE], in assay [1], the 50% inhibitory concentration (IC50) turned out to be 0.0281 µM.
On to `C[C@]12CC[C@H](O)C[C@@H]1[C@@H](O)C[C@@H]1[C@@H]2CC[C@]2(C)C(c3cccnc3)=CC[C@@H]12`, for which the 50% inhibitory concentration (IC50) was 0.234 µM at Steroid 21-hydroxylase and 0.0072 µM in assay [1]. In the assay listed under Homo sapiens, the Ratio IC50 amounted to 33.
As for `C[C@]12CCC(=O)C=C1CC[C@@H]1[C@@H]2CC[C@]2(C)C(c3cccnc3)=CC[C@@H]12`, the IC50 on Steroid 21-hydroxylase is 0.0007 µM; in assay [1], 0.00613 µM.
`C[C@]12CC[C@H](O)CC1=CC[C@@H]1[C@@H]2CC[C@]2(C)C(c3ccccc3)=CC[C@@H]12`: the IC50 at Steroid 21-hydroxylase was at least 0.7 µM; in assay [1], above 20 µM.

Broadly, the IC50 is the point on the concentration scale where inhibition reaches its midpoint.
